Measured values published in ChEMBL document CHEMBL4265973, “Broad-spectrum antibacterial amphiphilic aminoglycosides: A new focus on the structure of the lipophilic groups extends the series of active dialkyl neamines” (Eur J Med Chem, 2018).
Values after ≈ are worked out from the molar mass of the structure shown. Active and inactive are the calls of the source. The calls are words filed in the database; no cut-off is given here.

Tests used:
[1] = test system: Pseudomonas aeruginosa; test: Antibacterial activity against Pseudomonas aeruginosa ATCC 27853 measured over 1 month by microdilution assay; assay type: functional, organism-based
Procedure, shortened: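 Serial passage of P. aeruginosa ATCC 27853 held continuously at half the MIC for up to 38 days. […] The new minimal inhibitory concentration is read by visual inspection, confirmed by agar dilution, and the drug level raised to match.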

[2] = test system: Pseudomonas aeruginosa; test: microbe, parasite or virus in culture; settings: ATCC 27853
[3] = test system: J774; test: (§1) Cytotoxicity against mouse J774 cells assessed as cell viability at 10 uM after 24 hrs by MTT assay relative to control; assay type: cell-based; settings: j774, 24 h, 10 µM
Procedure, shortened: (§2)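 Murine J774 macrophages are exposed for 24 h to compound at 10 or 30 µM, then given 0.2 mg/mL MTT for 1 h. The reaction is stopped with DMSO and OD read at 570 nm; viability is metabolic activity as % of control. The number of independent experiments is given per value.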

[4] = test system: J774; test: (§3) Cytotoxicity against mouse J774 cells assessed as cell viability at 30 uM after 24 hrs by MTT assay relative to control; assay type: cell-based; settings: j774, 24 h, 30 µM; procedure, shortened: as §2
[5] = test system: Staphylococcus aureus; test: Antibacterial activity against Staphylococcus aureus ATCC 25923 by microdilution assay; assay type: functional
Procedure, shortened: (§4)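 Broth microdilution MIC per CLSI recommendations, fresh culture in cation-adjusted Mueller-Hinton broth, starting inoculum 10^6 cells.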

[6] = test system: Staphylococcus aureus; test: Antibacterial activity against Staphylococcus aureus SA-1 expressing NorA pump by microdilution assay
[7] = test system: Staphylococcus aureus; test: Antibacterial activity against methicillin-resistant Staphylococcus aureus ATCC 33592 by microdilution assay; assay type: functional; procedure, shortened: as §4
[8] = test system: Pseudomonas aeruginosa; test: Antibacterial activity against Pseudomonas aeruginosa ATCC 27853 by microdilution assay; assay type: functional
Procedure, shortened: (§5)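 Broth microdilution per CLSI recommendations, using a fresh culture in cation-adjusted Mueller-Hinton broth (CA-MHB) and a starting inoculum of 10^6 cells; the MIC is the value read.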

[9] = test system: Pseudomonas aeruginosa; test: Antibacterial activity against Pseudomonas aeruginosa FO3 harboring AAC6'-2A by microdilution assay; assay type: functional; procedure, shortened: as §4
[10] = test system: Pseudomonas aeruginosa; test: Antibacterial activity against Pseudomonas aeruginosa PA22 harboring surexp MexXY by microdilution assay; assay type: functional; procedure, shortened: as §4
[11] = test system: Pseudomonas aeruginosa; test: Antibacterial activity against Pseudomonas aeruginosa PA406 harboring triABC deletion mutant by microdilution assay; assay type: functional; procedure, shortened: as §4
[12] = test system: Acinetobacter lwoffii; test: Antibacterial activity against Acinetobacter lwoffii ATCC 17925 by microdilution assay; assay type: functional; procedure, shortened: as §5
[13] = test system: Acinetobacter lwoffii; test: Antibacterial activity against Acinetobacter lwoffii AI.88-483 harboring APH3'-6A by microdilution assay; assay type: functional; procedure, shortened: as §4
[14] = test system: Escherichia coli; test: Antibacterial activity against Escherichia coli PAZ505H8101 harboring AAC6'-1B by microdilution assay; assay type: functional; procedure, shortened: as §4
[15] = test system: Escherichia coli; test: Antibacterial activity against Escherichia coli L8058.1 harboring ANT2'-1A by microdilution assay; assay type: functional; procedure, shortened: as §4
[16] = test system: Klebsiella pneumoniae; test: Antibacterial activity against Klebsiella pneumoniae 700603 by microdilution assay; assay type: functional; procedure, shortened: as §5
[17] = as §1; assay type: cell-based; settings: J774 cells, read-out: Activity; procedure, shortened: as §2
[18] = as §3; assay type: cell-based; settings: J774 cells, read-out: Activity; procedure, shortened: as §2
[19] = test system: Pseudomonas aeruginosa; test: Antibacterial activity against Pseudomonas aeruginosa ATCC 27853 after 15 to 38 days by microdilution assay; assay type: functional
[20] = test system: Escherichia coli; test: microbe, parasite or virus in culture; settings: ATCC 25922

| Compound | Activity [1] | MIC [2] [µg/mL] | Activity [3] [%] | Activity [4] [%] | MIC [5] [µg/mL] | MIC [6] [µg/mL] | MIC [7] [µg/mL] | MIC [8] [µg/mL] | MIC [9] [µg/mL] | MIC [10] [µg/mL] | MIC [11] [µg/mL] | MIC [12] [µg/mL] | MIC [13] [µg/mL] | MIC [14] [µg/mL] | MIC [15] [µg/mL] | MIC [16] [µg/mL] | viability at 24 h, 10 µM [17] [%] | viability at 24 h, 30 µM [18] [%] | MIC [19] [µg/mL] | MIC [20] [µg/mL] |
| --- | --- | --- | --- | --- | --- | --- | --- | --- | --- | --- | --- | --- | --- | --- | --- | --- | --- | --- | --- | --- |
| NC[C@H]1O[C@H](O[C@H]2[C@H](O)[C@@H](O)[C@H](N)C[C@@H]2N)[C@H](N)[C@@H](OCCCc2ccc3ccccc3c2)[C@@H]1OCCCc1ccc2ccccc2c1 | Active |  |  |  |  |  |  |  |  |  |  |  |  |  |  |  |  |  |  |  |
| O=C(O)c1cn(C2CC2)c2cc(N3CCNCC3)c(F)cc2c1=O [CIPROFLOXACIN] | Active | 16 (≈ 48.3 µM) |  |  |  |  |  |  |  |  |  |  |  |  |  |  |  |  |  |  |
| GENTAMICIN |  |  | 88.4 | 82.9 |  |  |  |  |  |  |  |  |  |  |  |  |  |  |  |  |
| CCCCCCCCCO[C@@H]1[C@@H](N)[C@@H](O[C@H]2[C@H](O)[C@@H](OCCCCCCCCC)[C@H](N)C[C@@H]2N)O[C@H](CN)[C@H]1O |  |  |  |  | 1 (≈ 1.74 µM) | 1 (≈ 1.74 µM) | 2 to 4 (≈ 3.48 to 6.96 µM) | 2 to 4 (≈ 3.48 to 6.96 µM) | 4 to 8 (≈ 6.96 to 13.9 µM) | 4 (≈ 6.96 µM) | 2 to 4 (≈ 3.48 to 6.96 µM) | 2 (≈ 3.48 µM) | 16 (≈ 27.8 µM) | 2 to 4 (≈ 3.48 to 6.96 µM) | 2 to 4 (≈ 3.48 to 6.96 µM) | 4 (≈ 6.96 µM) | 86.7 | 67.4 | 4 (≈ 6.96 µM) | 2 to 4 (≈ 3.48 to 6.96 µM) |
| NC[C@H]1O[C@H](O[C@H]2[C@H](O)[C@@H](OCCCc3ccc4ccccc4c3)[C@H](N)C[C@@H]2N)[C@H](N)[C@@H](OCCCc2ccc3ccccc3c2)[C@@H]1O | Active |  |  |  | 2 (≈ 3.04 µM) | 2 (≈ 3.04 µM) | 2 (≈ 3.04 µM) | 8 to 16 (≈ 12.1 to 24.3 µM) | 16 (≈ 24.3 µM) | 16 (≈ 24.3 µM) | 2 to 4 (≈ 3.04 to 6.07 µM) | 4 (≈ 6.07 µM) | 32 to 64 (≈ 48.6 to 97.1 µM) | 4 to 8 (≈ 6.07 to 12.1 µM) | 16 (≈ 24.3 µM) | 32 (≈ 48.6 µM) | 91.1 | 89.5 |  | 8 (≈ 12.1 µM) |
| CCCCCCCO[C@@H]1[C@@H](O)[C@H](O[C@H]2O[C@H](CN)[C@@H](O)[C@H](O)[C@H]2N)[C@@H](N)C[C@H]1N |  |  |  |  | > 128 | > 128 | > 128 | > 128 | > 128 | > 128 | > 128 | 64 (≈ 152 µM) | > 128 | > 128 | > 128 | > 128 | 84.3 | 71.3 |  | > 128 |
| CCCCCCCO[C@@H]1[C@@H](N)[C@@H](O[C@H]2[C@H](O)[C@@H](OCCCCCCC)[C@H](N)C[C@@H]2N)O[C@H](CN)[C@H]1O |  |  |  |  | 8 (≈ 15.4 µM) | 8 (≈ 15.4 µM) | 8 (≈ 15.4 µM) | 32 (≈ 61.7 µM) | 8 (≈ 15.4 µM) | 16 (≈ 30.8 µM) | 4 (≈ 7.71 µM) | 32 (≈ 61.7 µM) | > 128 | 16 (≈ 30.8 µM) | 32 (≈ 61.7 µM) | 64 (≈ 123 µM) | 96.3 | 79.9 |  | 32 (≈ 61.7 µM) |
| CCCCCCCCCCCO[C@@H]1[C@@H](N)[C@@H](O[C@H]2[C@H](O)[C@@H](OCCCCCCC)[C@H](N)C[C@@H]2N)O[C@H](CN)[C@H]1O |  |  |  |  | 1 (≈ 1.74 µM) | 32 (≈ 55.7 µM) | 1 (≈ 1.74 µM) | 2 (≈ 3.48 µM) | 4 (≈ 6.96 µM) | 4 (≈ 6.96 µM) | 2 (≈ 3.48 µM) | 2 (≈ 3.48 µM) | > 128 | 2 (≈ 3.48 µM) | 4 (≈ 6.96 µM) | 4 (≈ 6.96 µM) | 88.4 | 39.1 |  | 2 (≈ 3.48 µM) |
